Measured values from ChEMBL document CHEMBL5214897, “Modular Design of Membrane-Active Antibiotics: From Macromolecular Antimicrobials to Small Scorpionlike Peptidomimetics” (J Med Chem, 2021).
≈ marks a conversion by molar mass, not a printed value. Calls of active or inactive are those of the source. No cut-off for these calls is given here.

How the values were obtained:
Enterococcus faecalis = assay: Antibacterial activity against vancomycin-resistant Enterococcus faecalis assessed as bacterial growth inhibition incubated for 16 hrs by microplate reader assay; type: functional
How it was run: (§1)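 Strains grown in TSB at 37 °C for 16 h with shaking, subcultured 6 h to mid-log. 10^6 CFU/mL bacteria mixed 1:1 with compound over 0.75 to 25 μg/mL. Incubated at 37 °C for 16 h; MIC read on a microplate reader.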

Escherichia coli = assay: Antibacterial activity against Escherichia coli assessed as bacterial growth inhibition incubated for 16 hrs by microplate reader assay; type: functional
How it was run: (§2)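 Strains E. coli ATCC 25922, K. pneumoniae ATCC 13383, P. aeruginosa ATCC 27853 grown in TSB at 37 °C for 16 h with shaking, subcultured 6 h to mid-log.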

Pseudomonas aeruginosa = assay: Antibacterial activity against Pseudomonas aeruginosa assessed as bacterial growth inhibition incubated for 16 hrs by microplate reader assay; type: functional; how it was run: as §2
Staphylococcus aureus [1] = assay: Antibacterial activity against methicillin-resistant Staphylococcus aureus assessed as bacterial growth inhibition incubated for 16 hrs by microplate reader assay; type: functional; how it was run: as §1
[2] = test system: Staphylococcus epidermidis; assay: Antibacterial activity against methicillin-resistant Staphylococcus epidermidis assessed as bacterial growth inhibition incubated for 16 hrs by microplate reader assay; type: functional; how it was run: as §1
[3] = Hemolytic activity in human RBC assessed as hemolysis incubated for 1 hr by microplate reader assay; type: toxicity, cell-based, Erythrocyte; settings: human red blood cells (erythrocytes)
How it was run: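 Fresh human erythrocytes washed in 1× PBS (700 g, 10 min), made to 5% suspension, mixed 1:1 with compound (250 to 1.95 µg/mL), 37 °C for 1 h. After centrifugation, supernatant diluted in PBS and A540 read; 2% Triton-100 = 100%, PBS = 0%; HC50 derived from % hemolysis.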

[4] = Therapeutic index, ratio of HC50 for Hemolytic activity in human RBC to MIC for Antibacterial activity against methicillin-resistant Staphylococcus aureus; type: toxicity
Klebsiella pneumoniae = assay: Antibacterial activity against Klebsiella pneumoniae assessed as bacterial growth inhibition incubated for 16 hrs by microplate reader assay; type: functional; how it was run: as §2
Staphylococcus aureus [5] = assay: Antibacterial activity in ICR mouse infected with methicillin-resistant Staphylococcus aureus assessed as presence of erythema at 5 mg/ml,sc measured after 48 hrs; type: functional, organism-based
How it was run: (§3)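 Female ICR mice (16–20 g), anaesthetised and dorsum shaved. Subcutaneous abscess made with 100 μL MRSA at 1×10^8 CFU/mL. After 30 min, 100 μL of compound in sterile PBS (0.5 or 5 mg/mL) injected into the infection site; PBS controls. At 48 h: skin imaged, abscess bacteria plate-counted, H&E histology, IL-6 and TNF-α measured in skin homogenate by ELISA.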

Staphylococcus aureus [6] = assay: Antibacterial activity in ICR mouse infected with methicillin-resistant Staphylococcus aureus assessed as reduction in TNF-alpha level at 5 mg/ml,sc measured after 48 hrs by ELISA assay; type: functional, organism-based; how it was run: as §3
[7] = Toxicity in ICR mouse infected with methicillin-resistant Staphylococcus aureus assessed as histopathological abnormalities in liver at […],sc measured after 48 hrs by H and E staining based assay; type: organism-based; settings: in vivo
How it was run: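 MRSA abscess model in female ICR mice: 100 μL compound in PBS (0.5 or 5 mg/mL) injected subcutaneously at the infection site 30 min after inoculation. Major organs harvested and examined by H&E staining for systemic toxicity.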

Staphylococcus aureus [8] = assay: Antibacterial activity in ICR mouse infected with methicillin-resistant Staphylococcus aureus assessed as reduction in IL-6 level at 5 mg/ml,sc measured after 48 hrs by ELISA assay; type: functional, organism-based; how it was run: as §3
Staphylococcus aureus [9] = assay: Antibacterial activity in ICR mouse infected with methicillin-resistant Staphylococcus aureus assessed as reduction in skin inflammatory cells at 5 mg/ml,sc measured after 48 hrs by H and E staining based analysis; type: functional, organism-based; how it was run: as §3
Staphylococcus aureus [10] = assay: Antibacterial activity in ICR mouse infected with methicillin-resistant Staphylococcus aureus assessed as reduction in microbial burden at 5 mg/ml,sc measured after 48 hrs; type: functional; parameters: scale not given: the % may be the effect or the level left; how it was run: as §3
Staphylococcus aureus [11] = assay: Antibacterial activity in ICR mouse infected with methicillin-resistant Staphylococcus aureus assessed as reduction in colony growth at 5 mg/ml,sc measured after 48 hrs; type: functional; how it was run: as §3

Compound	MIC (Enterococcus faecalis) [µg/mL]	MIC (Escherichia coli) [µg/mL]	MIC (Pseudomonas aeruginosa) [µg/mL]	MIC (Staphylococcus aureus [1]) [µg/mL]	MIC [2] [µg/mL]	HC50 at 1 h [3] [µg/mL]	selectivity ratio [4]	MIC (Klebsiella pneumoniae) [µg/mL]	Activity (Staphylococcus aureus [5])	Activity (Staphylococcus aureus [6])	Activity [7]	Activity (Staphylococcus aureus [8])	Activity (Staphylococcus aureus [9])	Activity (Staphylococcus aureus [10]) [%]	Activity (Staphylococcus aureus [11]) [log10CFU/ml]
CCCCCCCC(=O)NCCNC(=O)c1cc(NC(=O)CN(C[C@@H](N)CCCCN)C(=O)c2ccc(-c3ccccc3)cc2)cc(NC(=O)CN(C[C@@H](N)CCCCN)C(=O)c2ccc(-c3ccccc3)cc2)c1	4.5 (≈ 4.4 µM)	9 (≈ 8.79 µM)	4.5 (≈ 4.4 µM)	4.5 (≈ 4.4 µM)	4.5 (≈ 4.4 µM)	> 250	> 55.5	> 25	–	–	–	–	–	–	–
O=C(O)c1cn(C2CC2)c2cc(N3CCNCC3)c(F)cc2c1=O [CIPROFLOXACIN]	0.9 (≈ 2.72 µM)	–	0.45 (≈ 1.36 µM)	0.24 (≈ 0.724 µM)	0.45 (≈ 1.36 µM)	–	–	0.9 (≈ 2.72 µM)	Active	Active	Toxic	Active	Active	81.1	0.7
CCCCCCCC(=O)NCCNC(=O)c1cc(NC(=O)CN(C[C@@H](N)CCCCN)C(=O)c2ccc(Cl)cc2)cc(NC(=O)CN(C[C@@H](N)CCCCN)C(=O)c2ccc(Cl)cc2)c1	–	> 25	–	> 25	–	> 250	–	–	–	–	–	–	–	–	–
CCCCCCCC(=O)NCCNC(=O)c1cc(NC(=O)CN(C[C@@H](N)CCCCN)C(=O)CC23CC4CC(CC(C4)C2)C3)cc(NC(=O)CN(C[C@@H](N)CCCCN)C(=O)CC23CC4CC(CC(C4)C2)C3)c1	4.5 (≈ 4.43 µM)	4.5 (≈ 4.43 µM)	4.5 (≈ 4.43 µM)	2 (≈ 1.97 µM)	2 (≈ 1.97 µM)	> 250	> 125	4.5 (≈ 4.43 µM)	–	–	–	–	–	–	–
CCCCCCCC(=O)NCCNC(=O)c1cc(NC(=O)CN(C[C@@H](N)CCCCN)C(=O)c2cccc(Cl)c2)cc(NC(=O)CN(C[C@@H](N)CCCCN)C(=O)c2cccc(Cl)c2)c1	–	> 25	–	> 25	–	> 250	–	–	–	–	–	–	–	–	–
CCCCCCCC(=O)NCCNC(=O)c1cc(NC(=O)CN(C[C@@H](N)CCCCN)C(=O)CCCCC)cc(NC(=O)CN(C[C@@H](N)CCCCN)C(=O)CCCCC)c1	–	> 25	–	> 25	–	> 250	–	–	–	–	–	–	–	–	–
CCCCCCCCCCCC(=O)NCCNC(=O)c1cc(NC(=O)CN(C[C@@H](N)CCCCN)C(=O)CCCCCCC)cc(NC(=O)CN(C[C@@H](N)CCCCN)C(=O)CCCCCCC)c1	> 25	> 25	> 25	4.5 (≈ 4.63 µM)	9 (≈ 9.26 µM)	> 250	> 55.5	> 25	–	–	–	–	–	–	–
CCCCCCCCCCCC(=O)NCCNC(=O)c1cc(NC(=O)CNC[C@@H](N)CCCCN)cc(NC(=O)CNC[C@@H](N)CCCCN)c1	–	> 25	–	> 25	–	> 250	–	–	–	–	–	–	–	–	–
CCCCCCCCCC(=O)NCCNC(=O)c1cc(NC(=O)CN(C[C@@H](N)CCCCN)C(=O)CC23CC4CC(CC(C4)C2)C3)cc(NC(=O)CN(C[C@@H](N)CCCCN)C(=O)CC23CC4CC(CC(C4)C2)C3)c1	4.5 (≈ 4.31 µM)	19 (≈ 18.2 µM)	2 (≈ 1.92 µM)	1 (≈ 0.958 µM)	2 (≈ 1.92 µM)	> 250	> 250	4.5 (≈ 4.31 µM)	–	–	–	–	–	–	–
CCCCCCNC(=O)c1cc(NC(=O)CN(C[C@@H](N)CCCCN)C(=O)CC23CC4CC(CC(C4)C2)C3)cc(NC(=O)CN(C[C@@H](N)CCCCN)C(=O)CC23CC4CC(CC(C4)C2)C3)c1	2 (≈ 2.15 µM)	9 (≈ 9.67 µM)	4.5 (≈ 4.84 µM)	2 (≈ 2.15 µM)	2 (≈ 2.15 µM)	125	62.5	9 (≈ 9.67 µM)	–	–	–	–	–	–	–
CCCCCCCCNC(=O)c1cc(NC(=O)CN(C[C@@H](N)CCCCN)C(=O)CC23CC4CC(CC(C4)C2)C3)cc(NC(=O)CN(C[C@@H](N)CCCCN)C(=O)CC23CC4CC(CC(C4)C2)C3)c1	4.5 (≈ 4.7 µM)	9 (≈ 9.39 µM)	19 (≈ 19.8 µM)	2 (≈ 2.09 µM)	4.5 (≈ 4.7 µM)	125	62.5	9 (≈ 9.39 µM)	–	–	–	–	–	–	–
CCCCCCCC(=O)NCCNC(=O)c1cc(NC(=O)CN(C[C@@H](N)CCCCN)C(=O)Cc2cccc3ccccc23)cc(NC(=O)CN(C[C@@H](N)CCCCN)C(=O)Cc2cccc3ccccc23)c1	> 25	4.5 (≈ 4.5 µM)	> 25	9 (≈ 9.01 µM)	9 (≈ 9.01 µM)	> 250	> 27.8	4.5 (≈ 4.5 µM)	–	–	–	–	–	–	–
CCCCCCCCCCNC(=O)c1cc(NC(=O)CN(C[C@@H](N)CCCCN)C(=O)CC23CC4CC(CC(C4)C2)C3)cc(NC(=O)CN(C[C@@H](N)CCCCN)C(=O)CC23CC4CC(CC(C4)C2)C3)c1	2 (≈ 2.03 µM)	> 25	> 25	2 (≈ 2.03 µM)	9 (≈ 9.12 µM)	125	62.5	> 25	–	–	–	–	–	–	–
CCCCCCCC(=O)NCCNC(=O)c1cc(NC(=O)CN(C[C@@H](N)CCCCN)C(=O)CCCCCCC)cc(NC(=O)CN(C[C@@H](N)CCCCN)C(=O)CCCCCCC)c1	4.5 (≈ 4.92 µM)	4.5 (≈ 4.92 µM)	4.5 (≈ 4.92 µM)	4.5 (≈ 4.92 µM)	4.5 (≈ 4.92 µM)	> 250	> 55.5	> 25	–	–	–	–	–	–	–
CCCCCCCCCCCC(=O)NCCNC(=O)c1cc(NC(=O)CN(C[C@@H](N)CCCCN)C(=O)CC23CC4CC(CC(C4)C2)C3)cc(NC(=O)CN(C[C@@H](N)CCCCN)C(=O)CC23CC4CC(CC(C4)C2)C3)c1	4.5 (≈ 4.2 µM)	> 25	> 25	4.5 (≈ 4.2 µM)	4.5 (≈ 4.2 µM)	250	55.5	> 25	–	–	–	–	–	–	–
